Results published in ChEMBL document CHEMBL1156291, “Design of potent and selective GSK3beta inhibitors with acceptable safety profile and pharmacokinetics” (Bioorg Med Chem Lett, 2010).
Values after ≈ are worked out from the molar mass of the structure shown.

Tests used:
[1] = Solubility of the compound; format: physicochemical
Outline: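 Solubility measured by nephelometry.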

[2] = Lipophilicity, log D at pH 7.4; format: physicochemical; conditions: buffer
[3] = Metabolic stability in human liver S9 fraction assessed as compound remaining after 15 mins; format: ADME, subcellular; conditions: read-out: Activity
Outline: (§1)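 Compound exposed for 15 min to hepatic S9 fraction, human or mouse according to the line. Read-out is percent of parent compound remaining.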

[4] = Metabolic stability in mouse liver S9 fraction assessed as compound remaining after 15 mins; format: ADME, subcellular; conditions: read-out: Activity; outline: as §1
Caco-2 = assay: Permeability across human Caco-2 cells assessed as compound transport per hr; format: ADME, cell-based
Cytochrome P450 1A2 = biological target: T1, Cytochrome P450 1A2 (Homo sapiens, UniProt P05177); assay: Inhibition of human recombinant CYP1A2; format: ADME
T1 sequence (P05177 whole entry): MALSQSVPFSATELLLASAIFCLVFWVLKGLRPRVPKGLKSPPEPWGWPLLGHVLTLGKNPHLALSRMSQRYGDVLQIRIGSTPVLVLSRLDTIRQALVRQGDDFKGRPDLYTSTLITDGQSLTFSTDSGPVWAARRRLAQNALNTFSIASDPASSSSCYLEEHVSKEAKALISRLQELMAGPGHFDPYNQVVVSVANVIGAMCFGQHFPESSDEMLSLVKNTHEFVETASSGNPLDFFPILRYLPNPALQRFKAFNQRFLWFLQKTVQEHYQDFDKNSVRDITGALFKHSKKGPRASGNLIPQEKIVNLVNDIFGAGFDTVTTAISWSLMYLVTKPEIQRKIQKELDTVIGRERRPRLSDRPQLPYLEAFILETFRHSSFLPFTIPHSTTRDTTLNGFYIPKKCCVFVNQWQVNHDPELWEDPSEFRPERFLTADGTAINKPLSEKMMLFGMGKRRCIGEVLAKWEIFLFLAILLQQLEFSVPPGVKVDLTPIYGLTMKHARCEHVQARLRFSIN
Outline: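 Human recombinant CYP1A2 with 3-cyano-7-ethoxycoumarin as probe substrate. Fluorescence read at Ex 410 nm / Em 460 nm. IC50 determined.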

[5] = biological target: Cytochrome P450 1A2 (Homo sapiens) (UniProt P05177); assay: Inhibition of human recombinant CYP1A2 by kinetic assay
[6] = biological target: Cyclin-dependent kinase 2 (Homo sapiens) (UniProt P24941); assay: Inhibition of CDK2 at 10 uM
[7] = biological target: Cyclin-dependent kinase 4 (Homo sapiens) (UniProt P11802); assay: Inhibition of CDK4 at 10 uM
[8] = biological target: Cyclin-dependent kinase 5 (Homo sapiens) (UniProt Q00535); assay: Inhibition of CDK5 at 10 uM
[9] = biological target: Cyclin-dependent kinase 9 (Homo sapiens) (UniProt P50750); assay: Inhibition of CDK9 at 10 uM
[10] = biological target: Voltage-gated inwardly rectifying potassium channel KCNH2 (Homo sapiens, UniProt Q12809); assay: Inhibition of human ERG
[11] = biological target: Glycogen synthase kinase-3 beta (Rattus norvegicus) (UniProt P18266); assay: Inhibition of GSK3-beta assessed as tau phosphorylation
Albumin = Albumin (Homo sapiens, UniProt P02768); assay: Binding affinity to human serum albumin; format: ADME; conditions: isolated protein
Cytochrome P450 3A4 = Cytochrome P450 3A4 (Homo sapiens, UniProt P08684); assay: Inhibition of human recombinant CYP3A4; format: ADME
Cytochrome P450 2D6 = Cytochrome P450 2D6 (Homo sapiens, UniProt P10635); assay: Inhibition of human recombinant CYP2D6; format: ADME
Cytochrome P450 2C9 = Cytochrome P450 2C9 (Homo sapiens, UniProt P11712); assay: Inhibition of human recombinant CYP2C9; format: ADME
Cytochrome P450 2C19 = Cytochrome P450 2C19 (Homo sapiens, UniProt P33261); assay: Inhibition of human recombinant CYP2C19; format: ADME
hERG (KCNH2) = hERG (KCNH2) (Homo sapiens, UniProt Q12809); assay: Inhibition of human ERG at 10 uM
Sequence of hERG (KCNH2) (Q12809 whole entry): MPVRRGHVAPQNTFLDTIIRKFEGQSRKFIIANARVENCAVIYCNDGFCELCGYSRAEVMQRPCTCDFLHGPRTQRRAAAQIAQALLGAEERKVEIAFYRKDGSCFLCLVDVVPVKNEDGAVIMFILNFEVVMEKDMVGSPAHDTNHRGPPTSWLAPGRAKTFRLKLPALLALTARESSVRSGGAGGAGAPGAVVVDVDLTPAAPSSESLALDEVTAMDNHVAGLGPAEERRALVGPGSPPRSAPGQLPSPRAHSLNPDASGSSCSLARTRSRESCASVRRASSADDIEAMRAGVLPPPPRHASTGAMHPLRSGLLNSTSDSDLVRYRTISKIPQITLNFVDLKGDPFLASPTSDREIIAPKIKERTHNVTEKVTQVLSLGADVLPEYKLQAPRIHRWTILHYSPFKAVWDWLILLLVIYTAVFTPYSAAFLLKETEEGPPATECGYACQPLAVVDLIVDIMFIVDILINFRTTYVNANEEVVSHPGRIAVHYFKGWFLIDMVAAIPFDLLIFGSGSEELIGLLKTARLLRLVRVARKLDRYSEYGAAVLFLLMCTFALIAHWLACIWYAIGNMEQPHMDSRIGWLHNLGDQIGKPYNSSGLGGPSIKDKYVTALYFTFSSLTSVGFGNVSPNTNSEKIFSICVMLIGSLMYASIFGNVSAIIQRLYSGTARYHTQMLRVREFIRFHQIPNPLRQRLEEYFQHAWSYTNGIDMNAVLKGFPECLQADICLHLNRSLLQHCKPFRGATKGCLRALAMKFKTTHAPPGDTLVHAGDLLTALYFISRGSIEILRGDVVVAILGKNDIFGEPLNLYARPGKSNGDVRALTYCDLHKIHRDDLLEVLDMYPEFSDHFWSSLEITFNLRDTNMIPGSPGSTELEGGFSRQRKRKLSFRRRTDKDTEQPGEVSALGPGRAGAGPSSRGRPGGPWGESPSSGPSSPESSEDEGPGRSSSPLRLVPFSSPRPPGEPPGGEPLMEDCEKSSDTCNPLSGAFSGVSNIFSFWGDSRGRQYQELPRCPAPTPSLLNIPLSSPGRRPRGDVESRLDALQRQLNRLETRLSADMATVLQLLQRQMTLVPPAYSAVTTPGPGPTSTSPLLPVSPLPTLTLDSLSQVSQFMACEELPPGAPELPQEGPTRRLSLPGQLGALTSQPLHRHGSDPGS

Sequence of Albumin (P02768 whole entry): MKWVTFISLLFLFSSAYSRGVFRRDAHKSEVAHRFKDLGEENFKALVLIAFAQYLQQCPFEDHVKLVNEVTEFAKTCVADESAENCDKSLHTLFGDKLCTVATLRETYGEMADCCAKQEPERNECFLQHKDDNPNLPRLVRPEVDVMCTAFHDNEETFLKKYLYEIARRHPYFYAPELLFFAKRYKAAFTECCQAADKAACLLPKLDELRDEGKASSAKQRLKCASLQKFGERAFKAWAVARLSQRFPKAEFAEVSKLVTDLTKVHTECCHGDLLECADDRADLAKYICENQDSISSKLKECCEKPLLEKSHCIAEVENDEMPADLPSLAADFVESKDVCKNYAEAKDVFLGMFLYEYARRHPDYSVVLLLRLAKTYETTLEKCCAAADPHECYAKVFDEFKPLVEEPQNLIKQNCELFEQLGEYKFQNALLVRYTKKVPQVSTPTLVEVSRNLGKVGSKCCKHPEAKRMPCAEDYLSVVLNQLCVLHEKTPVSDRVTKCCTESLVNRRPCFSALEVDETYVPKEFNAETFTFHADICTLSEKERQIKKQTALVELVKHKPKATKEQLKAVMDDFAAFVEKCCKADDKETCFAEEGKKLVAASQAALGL
Sequence of Cytochrome P450 2C9 (P11712 whole entry): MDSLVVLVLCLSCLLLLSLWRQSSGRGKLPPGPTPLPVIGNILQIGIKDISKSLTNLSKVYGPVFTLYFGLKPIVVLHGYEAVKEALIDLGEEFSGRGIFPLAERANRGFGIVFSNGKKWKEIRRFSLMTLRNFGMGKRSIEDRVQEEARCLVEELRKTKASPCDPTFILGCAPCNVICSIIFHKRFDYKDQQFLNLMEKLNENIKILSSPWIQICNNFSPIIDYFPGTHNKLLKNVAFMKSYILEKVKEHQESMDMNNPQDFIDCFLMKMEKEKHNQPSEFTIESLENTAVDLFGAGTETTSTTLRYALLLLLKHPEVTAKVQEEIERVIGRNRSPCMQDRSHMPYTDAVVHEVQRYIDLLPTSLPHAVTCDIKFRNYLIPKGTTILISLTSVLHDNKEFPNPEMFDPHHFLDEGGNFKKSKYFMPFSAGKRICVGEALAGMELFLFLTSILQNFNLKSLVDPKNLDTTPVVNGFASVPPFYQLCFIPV
Sequence of Cytochrome P450 2D6 (P10635 whole entry): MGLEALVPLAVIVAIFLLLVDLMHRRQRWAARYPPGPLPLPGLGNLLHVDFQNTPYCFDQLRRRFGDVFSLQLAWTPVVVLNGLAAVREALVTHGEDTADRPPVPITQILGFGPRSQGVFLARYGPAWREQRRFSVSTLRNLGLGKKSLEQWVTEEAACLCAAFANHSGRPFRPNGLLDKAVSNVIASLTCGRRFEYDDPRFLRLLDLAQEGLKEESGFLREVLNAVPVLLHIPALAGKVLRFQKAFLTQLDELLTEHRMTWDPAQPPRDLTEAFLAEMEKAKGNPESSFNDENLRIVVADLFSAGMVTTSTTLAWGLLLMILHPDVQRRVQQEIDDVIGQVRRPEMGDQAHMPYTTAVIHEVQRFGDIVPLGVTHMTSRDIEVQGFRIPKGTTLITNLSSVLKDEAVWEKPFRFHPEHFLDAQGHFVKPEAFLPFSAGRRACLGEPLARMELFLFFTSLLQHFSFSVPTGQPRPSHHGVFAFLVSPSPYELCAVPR
Sequence of Cytochrome P450 3A4 (P08684 whole entry): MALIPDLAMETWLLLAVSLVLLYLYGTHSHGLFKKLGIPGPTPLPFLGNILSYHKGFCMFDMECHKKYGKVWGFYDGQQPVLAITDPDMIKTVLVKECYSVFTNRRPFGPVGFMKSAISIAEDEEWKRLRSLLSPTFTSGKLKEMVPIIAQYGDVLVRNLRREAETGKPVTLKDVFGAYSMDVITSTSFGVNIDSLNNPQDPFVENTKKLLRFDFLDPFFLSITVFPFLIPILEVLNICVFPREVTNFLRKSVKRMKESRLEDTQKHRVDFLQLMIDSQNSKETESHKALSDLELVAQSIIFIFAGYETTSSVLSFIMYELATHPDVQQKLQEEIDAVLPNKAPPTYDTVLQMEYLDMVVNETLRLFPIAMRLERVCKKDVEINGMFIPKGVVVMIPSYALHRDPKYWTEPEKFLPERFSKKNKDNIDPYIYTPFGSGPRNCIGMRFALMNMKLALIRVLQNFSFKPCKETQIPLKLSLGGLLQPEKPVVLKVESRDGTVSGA
Sequence of Cytochrome P450 2C19 (P33261 whole entry): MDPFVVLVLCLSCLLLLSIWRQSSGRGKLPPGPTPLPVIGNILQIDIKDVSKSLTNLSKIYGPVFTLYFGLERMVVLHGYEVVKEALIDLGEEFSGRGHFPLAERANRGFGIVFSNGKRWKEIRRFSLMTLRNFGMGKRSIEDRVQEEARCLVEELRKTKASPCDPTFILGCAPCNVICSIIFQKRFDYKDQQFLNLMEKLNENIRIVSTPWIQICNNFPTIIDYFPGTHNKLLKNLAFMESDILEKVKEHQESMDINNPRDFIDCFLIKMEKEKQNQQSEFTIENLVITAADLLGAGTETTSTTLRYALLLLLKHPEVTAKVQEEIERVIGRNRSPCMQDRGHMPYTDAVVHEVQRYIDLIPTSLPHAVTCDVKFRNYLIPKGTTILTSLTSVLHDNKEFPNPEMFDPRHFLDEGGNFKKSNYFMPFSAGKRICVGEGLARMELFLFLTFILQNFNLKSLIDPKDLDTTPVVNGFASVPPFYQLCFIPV
Sequence of Cyclin-dependent kinase 4 (Homo sapiens) (P11802 whole entry): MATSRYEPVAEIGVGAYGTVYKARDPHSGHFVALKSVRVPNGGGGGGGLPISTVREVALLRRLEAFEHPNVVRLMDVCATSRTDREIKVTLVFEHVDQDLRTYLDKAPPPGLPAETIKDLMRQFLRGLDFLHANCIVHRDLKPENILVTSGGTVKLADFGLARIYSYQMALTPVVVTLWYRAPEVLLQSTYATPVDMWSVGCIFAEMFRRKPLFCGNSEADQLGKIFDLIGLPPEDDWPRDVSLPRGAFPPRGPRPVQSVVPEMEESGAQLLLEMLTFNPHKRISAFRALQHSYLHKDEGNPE
Sequence of Cyclin-dependent kinase 9 (Homo sapiens) (P50750 whole entry): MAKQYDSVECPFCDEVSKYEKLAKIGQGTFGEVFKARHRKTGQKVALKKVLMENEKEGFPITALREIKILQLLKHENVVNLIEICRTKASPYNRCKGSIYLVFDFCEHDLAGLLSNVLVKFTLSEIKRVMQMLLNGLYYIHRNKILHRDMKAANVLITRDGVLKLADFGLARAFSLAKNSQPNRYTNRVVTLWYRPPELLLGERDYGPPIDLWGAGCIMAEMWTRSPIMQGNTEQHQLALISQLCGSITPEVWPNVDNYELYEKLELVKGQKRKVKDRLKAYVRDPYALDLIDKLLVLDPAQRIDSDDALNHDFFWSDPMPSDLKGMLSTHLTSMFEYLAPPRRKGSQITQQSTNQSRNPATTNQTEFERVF
Sequence of Cyclin-dependent kinase 5 (Homo sapiens) (Q00535 whole entry, looked up): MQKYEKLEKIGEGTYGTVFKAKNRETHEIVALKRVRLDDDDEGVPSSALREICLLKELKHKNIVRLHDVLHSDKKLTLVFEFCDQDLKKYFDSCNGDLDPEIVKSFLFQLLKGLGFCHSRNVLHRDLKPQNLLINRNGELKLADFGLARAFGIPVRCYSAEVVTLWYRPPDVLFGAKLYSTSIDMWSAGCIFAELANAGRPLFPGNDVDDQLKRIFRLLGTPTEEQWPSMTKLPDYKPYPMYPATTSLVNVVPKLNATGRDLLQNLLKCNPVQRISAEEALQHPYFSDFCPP

SMILES | solubility [1] | logD [2] | remaining at 0.25 h [4] | IC50 (Cytochrome P450 1A2) | IC50 [5] | further results
CCCC(=O)Nc1n[nH]c2c(F)c(F)ccc12 | 0.054 mg/mL (≈ 226 µM) | 3 | 93% |  |  | remaining at 0.25 h [3]: 98%; permeability (Caco-2): 16.33%
O=C(Nc1ccccc1)Nc1n[nH]c2cc(Cl)c(-c3ccccc3)cc12 | < 0.02 mg/mL |  | 92% |  |  | inhibition [6]: < 50%; inhibition [7]: < 50%; inhibition [8]: < 50%; inhibition [9]: 81%; IC50 [10]: > 10 µM; IC50 [11]: 270 nM
O=C(Nc1n[nH]c2cc(Cl)c(-c3ccccc3)cc12)N1CCCC1 | < 0.02 mg/mL |  | 79% |  |  | 
CCCC(=O)Nc1n[nH]c2cc(Cl)c(Br)cc12 | < 0.02 mg/mL | 4.4 | 87% | 550 nM |  | remaining at 0.25 h [3]: 97%; permeability (Caco-2): 17.25%
CCCC(=O)Nc1n[nH]c2cc(Cl)c(-c3ccc([N+](=O)[O-])cc3)cc12 |  |  |  | 4460 nM |  | 
O=C(NCCCn1ccnc1)Nc1n[nH]c2cc(Cl)c(-c3ccccc3)cc12 | < 0.02 mg/mL |  | 85% |  |  | 
CCCC(=O)Nc1n[nH]c2cc(Cl)c(-c3ccccc3)cc12 | < 0.02 mg/mL | 3.7 | 40% | < 400 nM | 80 nM | Activity (Albumin): 99.4%; remaining at 0.25 h [3]: 91%; permeability (Caco-2): 3.9%; IC50 (Cytochrome P450 3A4): > 10 µM; IC50 (Cytochrome P450 2D6): > 10 µM; IC50 (Cytochrome P450 2C9): > 10 µM; IC50 (Cytochrome P450 2C19): > 10 µM; inhibition at 10 µM (hERG (KCNH2)): 24%
CCC(=O)Nc1n[nH]c2cc(Cl)ccc12 |  | 2.2 |  |  |  | solubility ([1]; read-out: solubility): 0.168 mg/mL (≈ 751 µM); Activity (Albumin): 92.8%
O=C(CN1CCOCC1)Nc1n[nH]c2cc(Cl)ccc12 | < 0.02 mg/mL | 3.1 |  |  |  | 
O=C(O)CCC(=O)Nc1n[nH]c2cc(Cl)ccc12 |  | < 1 |  | > 50000 nM |  | solubility ([1]; read-out: solubility): 0.716 mg/mL (≈ 2670 µM); Activity (Albumin): < 90%
CCCC(=O)Nc1n[nH]c2cc(Cl)c(-c3ccoc3)cc12 | < 0.02 mg/mL | 4.1 | 4% | < 400 nM | 30 nM | remaining at 0.25 h [3]: 45%; permeability (Caco-2): 12.3%
O=C(CN1CCOCC1)Nc1n[nH]c2cc(Cl)c(-c3ccccc3)cc12 | 0.028 mg/mL (≈ 75.5 µM) | 3.49 |  |  |  | 
CN1CCN(CCCNC(=O)Nc2n[nH]c3cc(Cl)c(-c4ccccc4)cc23)CC1 | > 0.208 mg/mL |  | 100% |  |  | 
CCCC(=O)Nc1n[nH]c2c(F)c(F)c(-c3ccccc3)cc12 | 0.004 mg/mL (≈ 12.7 µM) | 2.4 | 56% |  |  | remaining at 0.25 h [3]: 86%
CC(C(=O)Nc1n[nH]c2cc(Cl)c(-c3ccccc3)cc12)N1CCCCC1 (centres undefined) | < 0.02 mg/mL | 3.53 |  |  |  | 
CCCC(=O)Nc1n[nH]c2cc(Cl)c(-c3ccc(OCc4ccccc4)cc3)cc12 |  |  |  | > 10000 nM |  | 

Further lines, with some results ahead:

solubility [1] | logD [2] | remaining at 0.25 h [4] | IC50 (Cytochrome P450 1A2) | IC50 [5] | SMILES | further results
 |  |  | 13800 nM | 2700 nM | CCCC(=O)Nc1n[nH]c2cc(-c3cc(F)cc(F)c3)ccc12 | 
 |  |  | 1750 nM |  | CCCC(=O)Nc1n[nH]c2cc(Cl)c(-c3ccc(C)cc3)cc12 | 
 |  |  | 1900 nM |  | CCCC(=O)Nc1n[nH]c2cc(-c3ccsc3)ccc12 | 
0.067 mg/mL (≈ 227 µM) |  | 4% | > 50000 nM | 22000 nM | CCCC(=O)Nc1n[nH]c2cc(-c3ccc(O)cc3)ccc12 | Activity (Albumin): 97.3%; remaining at 0.25 h [3]: 58%; permeability (Caco-2): 15.25%
 |  |  | 980 nM |  | CCCC(=O)Nc1n[nH]c2cc(Cl)c(-c3ccc(N)cc3)cc12 | 
< 0.02 mg/mL | 4.4 | 10% | > 10000 nM | 70 nM | CCCC(=O)Nc1n[nH]c2cc(-c3ccc(O)cc3)c(Br)cc12 | Activity (Albumin): 99.3%; remaining at 0.25 h [3]: 91%; IC50 (Cytochrome P450 3A4): > 10 µM; IC50 (Cytochrome P450 2D6): > 10 µM; IC50 (Cytochrome P450 2C9): > 10 µM; IC50 (Cytochrome P450 2C19): > 10 µM; inhibition at 10 µM (hERG (KCNH2)): 7%
 |  |  | 1200 nM | 5900 nM | CCCC(=O)Nc1n[nH]c2cc(-c3cccnc3)ccc12 | 
 |  |  | 830 nM | 130 nM | CCCC(=O)Nc1n[nH]c2cc(Cl)c(-c3ccc(F)cc3)cc12 | 
 |  |  | > 10000 nM | 390 nM | CCCC(=O)Nc1n[nH]c2cc(-c3ccccc3)ccc12 | 
< 0.02 mg/mL | 3.9 | 19% |  | 80 nM | CCCC(=O)Nc1n[nH]c2cc(Cl)c(-c3ccc(O)cc3)cc12 | permeability (Caco-2): 8.02%
